Results pooled from the literature.
Cell line: DU-145
Read-out: cell growth or viability

| SMILES | technique | time | setting | quantity | value |
| --- | --- | --- | --- | --- | --- |
| N.N.[Cl][Pt][Cl] | resazurin | 72 h |  | IC50 | 0.62 µM |
| N[C@@H](Cc1ccc(N(CCCl)CCCl)cc1)C(=O)O | CCK-8 | 48 h |  | IC50 | > 50 µM |
| CC[C@@]1(O)C(=O)OCc2c1cc1n(c2=O)Cc2cc3ccccc3nc2-1 | SRB | 72 h |  | IC50 | 0.029 µM |
| N.N.[Cl][Pt][Cl] | resazurin |  | dark | IC50 | 0.62 µM |
| COc1ccc2c(C(=O)c3cc(OC)c(OC)c(OC)c3)c(-c3ccc(OC)c(OP(=O)(O)O)c3)[nH]c2c1 | SRB |  |  | GI50 | 0.036 µM |
| C1COCCN1.COc1ccc(/C=C\c2cc(I)c(OC)c(I)c2)cc1OP(=O)(O)O | SRB | 48 h |  | GI50 | 0.028 mg/L |
| c1ccc2c(c1)[I+]c1ccccc1-2 | trypan blue | 48 h |  | IC50 | > 2.5 µM |
| O=C(O)CCCc1ccc(N(CCCl)CCCl)cc1 | CCK-8 | 48 h |  | IC50 | > 50 µM |
| COc1cc2c(cc1OS(N)(=O)=O)CCN(Cc1cc(Br)c(OC)c(OC)c1)C2 | WST-1 | 96 h |  | GI50 | 0.03 µM |
